Assay results: ChEMBL document CHEMBL3352211, “Ganoboninketals A-C, Antiplasmodial 3,4-seco-27-Norlanostane Triterpenes from Ganoderma boninense Pat” (J Nat Prod, 2014)

Key:
RAW264.7 [1] = assay: Antiinflammatory activity in mouse RAW264.7 cells assessed as inhibition of NO production after 24 hrs by Griess assay; format: functional, cell-based; settings: RAW264.7, 24 h
In short: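 RAW 264.7 mouse macrophages were kept in RPMI 1640 with 10% heat-inactivated FBS, penicillin and streptomycin at 37 °C and 5% CO2. They were seeded at 5 × 10^5 cells/mL. After 1 h, LPS (1 mg/mL as printed) and graded compound concentrations (DMSO solvent) were added for 24 h. Supernatant NO was measured by Griess reaction.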

A549 = assay: Cytotoxicity against human A549 cells assessed as reduction in cell viability after 72 hrs by MTT assay; format: functional, cell-based; settings: A549, 72 h
In short: (§1)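 Cells were exposed to compounds (DMSO solvent) for 72 h at 37 °C in 5% CO2. MTT (0.5 mg/mL in medium) was added for 4 h, and formazan was dissolved in DMSO and read at 540 nm. Inhibition rates were plotted against concentration to give IC50 (±SD); three independent experiments, each in triplicate.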

RAW264.7 [2] = assay: Cytotoxicity against mouse RAW264.7 cells assessed as reduction in cell viability at 200 uM; format: cell-based; settings: raw264.7, 200 µM
HeLa = assay: Cytotoxicity against human HeLa cells assessed as reduction in cell viability after 72 hrs by MTT assay; format: functional, cell-based; in short: as §1
Plasmodium falciparum = assay: Antiplasmodial activity against Plasmodium falciparum 3D7 infected in human RBC assessed as reduction in parasitemia after 48 hrs by fluorescence assay; format: functional, organism-based; settings: 3D7, 48 h
In short: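 P. falciparum 3D7 was grown in human RBCs in Albumax II-supplemented RPMI 1640. Assay cultures at 2% hematocrit and 1% parasitemia were exposed to compounds (DMSO solvent) for about 48 h at 37 °C. Parasite DNA was labelled with PicoGreen in TE buffer pH 7.5 with 2% Triton X-100 for 30 min in the dark and read at ex 485 / em 538 nm. IC50 came from linear interpolation; three independent experiments, each in triplicate.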

Row | SMILES | IC50 (RAW264.7 [1]) [µM] | IC50 (Plasmodium falciparum) [µM] | IC50 (A549) [µM] | Activity (RAW264.7 [2]) | IC50 (HeLa) [µM]
1 | C=C(C)[C@@H]1C[C@H](OC(C)=O)[C@]23OC[C@]4(CC(=O)[C@@H]2[C@@]1(C)CCC(=O)OC)[C@@]3(C)CC[C@@]41O[C@@]2(CC)CC[C@]1(C)O2 | 60.9 | 1.7 | 35.8 | Non-toxic | > 100
2 | C[C@@H]1CC[C@H]2[C@@H](C)C(=O)O[C@@H]3O[C@@]4(C)CC[C@@H]1[C@]32OO4 [ARTEMISININ] |  | 0.0304 |  |  | 
3 | C=C(C)[C@@H]1C[C@H](OC(C)=O)C2=C(C(=O)C[C@]34CO[C@@]5(CC)CC[C@](C)(O5)[C@H]3CC[C@@]24C)[C@@]1(C)CCC(=O)OC | 98.3 | 4 | 47.6 | Non-toxic | > 100

More lines, main results first:

Row | IC50 (RAW264.7 [1]) [µM] | IC50 (Plasmodium falciparum) [µM] | SMILES | IC50 (A549) [µM] | Activity (RAW264.7 [2]) | IC50 (HeLa) [µM]
4 | 53.7 |  | C[C@]12CCC(=O)C=C1CC[C@@H]1[C@@H]2[C@@H](O)C[C@@]2(C)[C@H]1CC[C@]2(O)C(=O)CO [HYDROCORTISONE] |  |  | 
5 | 24.3 | 7.9 | C=C(C)[C@@H]1CC(=O)C2=C(C(=O)C[C@]34CO[C@@]5(CC)CC[C@](C)(O5)[C@H]3CC[C@@]24C)[C@@]1(C)CCC(=O)OC | > 100 | Non-toxic | 65.5
